The record followed here is ChEMBL document CHEMBL3734668, “Evaluation of small molecule SecA inhibitors against methicillin-resistant Staphylococcus aureus” (Bioorg Med Chem, 2015).

For data set [1], the system named is Staphylococcus aureus. The data set can be described thus: Bactericidal activity against Methicillin sensitive Staphylococcus aureus ATCC 6538 assessed as CFU reduction for 1 hr. The class given is functional, organism-based. The gist of the method:
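Log-phase LB cultures (OD600 ≈ 0.5) mixed with a range of inhibitor concentrations, shaken at 1,000 rpm, 37 °C, 1 hr, under normal room light. Cultures serially diluted in LB, plated on LB agar, incubated overnight at 37 °C. CFU counted; bactericidal effect taken as CFU reduction versus untreated control.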

The test system of data set [2] is Staphylococcus aureus. As to the kind of experiment: Bacteriostatic activity against wild type Staphylococcus aureus 8325-4. It counts as functional. The method, boiled down: (§1)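 Broth microdilution MIC per CLSI guidance in LB, 37 °C, shaking 250 rpm, 24 hr; run in triplicate in three separate experiments. MIC taken as lowest inhibitor concentration with no growth. Compounds from DMSO stocks; untreated controls carry equal DMSO.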

Data set [3] deals with Staphylococcus aureus. The data set can be described thus: Bacteriostatic activity against NorA deficient Staphylococcus aureus K1758. It counts as functional. The method, boiled down:
as §1

For data set [4], the system named is Staphylococcus aureus. As to the kind of experiment: Bacteriostatic activity against Staphylococcus aureus K2361 overexpressing NorA. It counts as functional. The method, boiled down:
as §1

Data set [5] concerns Staphylococcus aureus. The data set can be described thus: Bacteriostatic activity against MepA deficient Staphylococcus aureus K2908. The class given is functional. The gist of the method: as §1
For data set [6], the system named is Staphylococcus aureus. As to the kind of experiment: Bacteriostatic activity against Staphylococcus aureus K2068 overexpressing MepA. It counts as functional. The gist of the method:
as §1

Data set [7] has as its system Staphylococcus aureus. As to the kind of experiment: Effect on general protein synthesis in Staphylococcus aureus Mu50 at 10 uM measured within 15 hrs. It counts as ADME, organism-based. Conditions: in vivo.
Data set [8] relates to Staphylococcus aureus. The data set can be described thus: Reduction in extracellular protein in Staphylococcus aureus Mu50 supernatant at 10 uM measured within 15 hrs. It counts as functional, organism-based. The method, boiled down: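 Mu50 grown in LB at 37 °C; inhibitor added at mid-log phase (OD600 ≈ 2.6). Culture sampled at various times, supernatant separated by centrifugation and passed through 0.45 μm filter. Secreted α-hemolysin, TSST-1 and enterotoxin B detected by Western blot with specific antibodies.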

The target of data set [9] is T1, Protein translocase subunit SecA 1 (Staphylococcus aureus (strain NCTC 8325)) (UniProt O06446).
T1 sequence (whole entry): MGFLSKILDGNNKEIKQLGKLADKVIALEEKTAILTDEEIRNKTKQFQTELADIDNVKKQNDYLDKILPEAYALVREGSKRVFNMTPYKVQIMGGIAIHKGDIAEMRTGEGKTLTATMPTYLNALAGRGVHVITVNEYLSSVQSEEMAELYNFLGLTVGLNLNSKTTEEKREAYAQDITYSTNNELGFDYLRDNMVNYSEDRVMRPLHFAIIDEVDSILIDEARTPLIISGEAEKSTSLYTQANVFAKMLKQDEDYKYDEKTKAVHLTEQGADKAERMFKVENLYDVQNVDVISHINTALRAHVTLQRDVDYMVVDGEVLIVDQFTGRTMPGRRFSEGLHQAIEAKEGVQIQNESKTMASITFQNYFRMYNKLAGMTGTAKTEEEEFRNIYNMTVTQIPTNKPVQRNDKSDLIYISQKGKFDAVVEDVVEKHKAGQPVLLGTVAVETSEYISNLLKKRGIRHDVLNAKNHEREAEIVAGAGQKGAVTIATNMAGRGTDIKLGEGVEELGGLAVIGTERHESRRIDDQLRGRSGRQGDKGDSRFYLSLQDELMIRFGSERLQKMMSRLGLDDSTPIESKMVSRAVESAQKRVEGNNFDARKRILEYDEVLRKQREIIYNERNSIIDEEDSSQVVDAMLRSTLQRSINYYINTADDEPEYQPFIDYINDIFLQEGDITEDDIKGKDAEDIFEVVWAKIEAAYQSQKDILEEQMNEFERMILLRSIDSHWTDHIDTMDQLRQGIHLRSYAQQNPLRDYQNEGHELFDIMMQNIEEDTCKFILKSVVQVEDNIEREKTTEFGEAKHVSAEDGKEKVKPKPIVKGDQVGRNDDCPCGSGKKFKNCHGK
As to the kind of experiment: Non-competitive inhibition of Staphylococcus aureus ATCC 35556 SecA1 liposomal ATPase activity in Xenopus laevis oocytes incubated for 3 hrs measured by Lineweaver-Burk plot analysis. The class given is cell-based. The gist of the method: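 SaSecA1-liposome plus proOmpA co-injected into Xenopus oocytes at varying ATP and inhibitor concentrations, incubated 3 hr at 23 °C, ion current recorded 1 min; n = 9-10. Inhibition mode assessed across ATP levels.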

In data set [10] the target is T2, Protein translocase subunit SecA 1 (Staphylococcus aureus (strain NCTC 8325), UniProt O06446).
T2 sequence (O06446 whole entry): T1 sequence (whole entry)
The data set can be described thus: Inhibition of Staphylococcus aureus ATCC 35556 SecA1 liposome dependent proOmpA translocation incubated for 1.5 hrs measured by Western blot analysis. The gist of the method: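 Per 0.1 ml: 50 mM Tris-HCl pH 7.6, 20 mM NH4Cl, 25 mM KCl, 2 mM Mg(OAc)2, ATP-regenerating system, 1.5 μg SaSecA1, 100 ng SecB, 120 ng proOmpA, 120 μg liposomes, with varying inhibitor; 30 °C, 1.5 hr. Translocated proOmpA scored as proteinase K-protected, quantified by Western blot; n = 3.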
A general note: A western blot detects proteins with antibodies after separation by electrophoresis.

The target of data set [11] is T1, Protein translocase subunit SecA 1 (Staphylococcus aureus (strain NCTC 8325)). As to the kind of experiment: Inhibition of Staphylococcus aureus SecA1 assessed as reduction in secretion of enterotoxin B at 10 uM by Western blot analysis. The method, boiled down:
(§2)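 S. aureus Mu50 grown in LB at 37 °C; inhibitor added at mid-log phase and cultures sampled at several time points. Supernatants separated by centrifugation, filtered 0.45 μm, and probed by Western blot with antibodies to α-hemolysin, TSST-1 or enterotoxin B.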

Data set [12] has the same target. As to the kind of experiment: Inhibition of Staphylococcus aureus SecA1 assessed as reduction in secretion of TSST-1 at 10 uM by Western blot analysis. The method, boiled down:
as §2

Data set [13] relates to Staphylococcus aureus. The data set can be described thus: Bacteriostatic activity against Staphylococcus aureus N315 after 24 hrs. The class given is functional. Conditions: N315, 24 h. The gist of the method: as §1
The test system of data set [14] is Staphylococcus aureus. As to the kind of experiment: Bacteriostatic activity against Staphylococcus aureus Mu3 after 24 hrs. Conditions: Mu3, 24 h. It counts as functional. The gist of the method: as §1
In data set [15] the test system is Staphylococcus aureus. As to the kind of experiment: Bacteriostatic activity against Staphylococcus aureus Mu50 after 24 hrs. Conditions: Mu50, 24 h. It counts as functional. The method, boiled down:
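Broth microdilution per CLSI guidelines in LB. Inhibitor added to dilute early-log culture (OD600 ≈ 0.05), 37 °C, 250 rpm, 24 hrs. Run in triplicate in three separate experiments. MIC read as the lowest concentration with no growth.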

Data set [16] has as its system Staphylococcus aureus. The data set can be described thus: Bacteriostatic activity against Staphylococcus aureus Newman after 24 hrs. The class given is functional. The gist of the method:
as §1

Data set [17] relates to Staphylococcus aureus. The data set can be described thus: Potency index, ratio of MIC for ampicillin to MIC for test compound against Methicillin resistant Staphylococcus aureus. The class given is functional.
The subject of data set [18] is Staphylococcus aureus. As to the kind of experiment: Potency index, ratio of MIC for erythromycin to MIC for test compound against Methicillin resistant Staphylococcus aureus. It counts as functional.
The subject of data set [19] is Staphylococcus aureus. As to the kind of experiment: Potency index, ratio of MIC for norfloxacin to MIC for test compound against Methicillin resistant Staphylococcus aureus. The class given is functional.
Data set [20] relates to Staphylococcus aureus. The data set can be described thus: Bactericidal activity against Methicillin resistant Staphylococcus aureus Mu50 assessed as CFU reduction at 30 uM for 1 hr. The class given is functional. The gist of the method: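 Log-phase Mu50 cultures (OD600 ≈ 0.5) mixed with a range of inhibitor concentrations, shaken 1,000 rpm at 37 °C for 1 hr under normal room light. Cultures then serially diluted in LB, plated on LB agar and incubated overnight at 37 °C. Activity expressed as reduction in CFU relative to untreated control containing matching DMSO.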

In brackets after ≈: the same amount, converted by molar mass. Activity calls are given as the source filed them. No cut-off for these calls is given here. Bounds are passed on as bounds.

As to `CCCCCCC1c2ccc(O)cc2Oc2cc(O)ccc21`, the Activity entry was “Dose-dependent effect” with Staphylococcus aureus [1], “Non-toxic” in the data set on Staphylococcus aureus [7] and above 3 log10CFU/ml with Staphylococcus aureus [20]. In addition, the MIC in the data set on Staphylococcus aureus [2], against Staphylococcus aureus [3], in the data set on Staphylococcus aureus [4], in the data set with Staphylococcus aureus [5], with Staphylococcus aureus [6] and against Staphylococcus aureus [13] was 4 µg/mL (≈ 13.4 µM) in each case. Also, the MIC in the data set on Staphylococcus aureus [14], in the data set on Staphylococcus aureus [15] and against Staphylococcus aureus [16] was 4 µg/mL (≈ 13.4 µM) each time. Also, the outcome in the data set on Staphylococcus aureus [8] was Active. The inhibition result in [9], in [11] and in data set [12] was “Active” in each case. This molecule registered a concentration for half-maximal inhibition (IC50) in data set [10] of 4 µM. For the same molecule, the Ratio in the data set on Staphylococcus aureus [17] amounted to 250; in the data set on Staphylococcus aureus [18], 250; in the data set on Staphylococcus aureus [19], 7.

The MIC is the least concentration at which growth counts as inhibited. For orientation: IC50 means the point on the concentration scale where inhibition reaches its midpoint.
